ChEMBL document CHEMBL1124668, “Solid-phase synthesis of 16 potent (selective and nonselective) in vivo antagonists of oxytocin” (J Med Chem, 1989)
Starred links: 1 amine or outer side, 2 acyl side, 3 side chain; linkers in the order of their positions; H or OH if unused. Positions of bridges follow the written chain, without caps; N, C: chain ends. Non-standard residues stand in square brackets, D forms with d. Residues, ends and D or L forms follow the SMILES beside them. X1 = O=C(CC1(S[*:2])CCCCC1)[*:1]; Orn = NCCC[C@H](N)C(=O)O

Columns and labels:
Rattus norvegicus [1] = assay: Antivasopressor activity in vivo in phenoxybenzamine pre-treated rats.; format: functional
Procedure, shortened: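 Rats pretreated with phenoxybenzamine, under urethane anesthesia; antagonist given iv; agonist USP Posterior Pituitary Reference Standard; read-out is pressor response. Effective dose (nmol/kg) is the dose that cuts the response to 2X units of agonist to that of 1X unit, interpolated semilogarithmically from bracketing doses. pA2 assumes a 67 mL/kg distribution volume. SEM is given where there are ≥4 independent estimates.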

Rattus norvegicus [2] = assay: Antidiuretic activity in rats as intravenous dose required for reduction of 2x agonist response to equal 1x effect in estrogen pretreated rats; weak partial agonist/antagonist; format: functional, Urine
Rattus norvegicus [3] = species: Rattus norvegicus; assay: Antidiuretic activity in rat; format: functional, Urine
Rattus norvegicus [4] = assay: In vivo inhibition of estrogen induced changes in interuterine pressure in rats.; format: functional
Procedure, shortened: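 Rats pretreated with estrogen, under urethane anesthesia; antagonist given iv; read-out is change in integrated intrauterine pressure; agonist synthetic oxytocin. Effective dose (nmol/kg) is the dose that cuts the response to 2X units of agonist to the response to 1X unit, interpolated on a semilog scale from doses above and below it. pA2 is derived assuming a 67 mL/kg distribution volume.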

Rattus norvegicus [5] = assay: In vivo antidiuretic activity as intravenous antagonist dose in estrogen pretreated rats; Weak partial agonist/antagonist; format: functional, Urine
Rattus norvegicus [6] = assay: In vivo antidiuretic activity as intravenous antagonist dose in estrogen pretreated rats; format: functional, Urine

SMILES | ED (Rattus norvegicus [1]) [nM/kg] | ED (Rattus norvegicus [2]) [nM/kg] | Activity (Rattus norvegicus [3]) [mg] | ED (Rattus norvegicus [4]) [nM/kg] | Activity (Rattus norvegicus [5]) [mg] | Activity (Rattus norvegicus [6]) [mg]
CC[C@H](C)[C@@H]1NC(=O)[C@H](Cc2ccc(OC)cc2)NC(=O)CC2(CCCCC2)SSC[C@@H](C(=O)N2CCC[C@H]2C(=O)N[C@@H](CCCN)C(=O)NCC(N)=O)NC(=O)[C@H](CC(N)=O)NC(=O)[C@H]([C@@H](C)O)NC1=O (Y(Me)ITNCP[Orn]G-NH2; linker N-5 via X1) | 9.9 | ~330 | 0.01 | 2 |  | 
CC[C@H](C)[C@@H]1NC(=O)[C@H](Cc2ccc(OC)cc2)NC(=O)CC2(CCCCC2)SSC[C@@H](C(=O)N2CCC[C@H]2C(=O)N[C@@H](CCCN)C(=O)N[C@@H](CC(C)C)C(N)=O)NC(=O)[C@H](CC(N)=O)NC(=O)[C@H]([C@@H](C)O)NC1=O (Y(Me)ITNCP[Orn]L-NH2; linker N-5 via X1) | 27 |  |  | 1.8 | 0.029 | 
CC[C@H](C)[C@@H]1NC(=O)[C@H](Cc2ccc(OC)cc2)NC(=O)CC2(CCCCC2)SSC[C@@H](C(=O)N2CCC[C@H]2C(=O)N[C@@H](CCCN)C(=O)N[C@@H](Cc2ccc(O)cc2)C(N)=O)NC(=O)[C@H](CC(N)=O)NC(=O)[C@H]([C@@H](C)O)NC1=O (Y(Me)ITNCP[Orn]Y-NH2; linker N-5 via X1) | 6.6 |  |  | 1 |  | 0.015
